Results collected from several papers.
Lines come from different studies, so protocols differ.
Target: Casein kinase I isoform epsilon (CSNK1E, Homo sapiens, UniProt P49674)

Structure (SMILES)	read-out	mode	method	tested at	endpoint	value
Cc1ccc(C(=O)Nc2ccc(CN3CCN(C)CC3)c(C(F)(F)F)c2)cc1C#Cc1cnc2cccnn12	enzyme activity	inhibitor	–	23.5 nM	remaining activity	88%
O=C(O)c1cc(-c2ccc(C3CCNCC3)cc2)c2ccc(-c3ccc(C(F)(F)F)cc3)cc2c1	cell-free assay	–	competition with immobilised ligand	1 µM	remaining binding	100%
CC1(C)NC(=O)c2[nH]c3c(Cl)c(Cl)ccc3c2C1C#N (stereo not shown)	thermal stability	–	DSF	10 µM	ΔTm	1.8 °C
CC(C)(C)c1nc2c(s1)c1nc(N)ncc1c1ccc(NS(=O)(=O)c3c(F)cccc3F)c(F)c12	enzyme activity	inhibitor	radiometric	1 µM	remaining activity	84%
N#CCCc1ccc2c(c1)-c1[nH]c3ccc([N+](=O)[O-])cc3c1CC(=O)N2	cell-free assay	–	–	0.5 µM	remaining signal	91.4%
Cn1c2c(c3ccc(Cl)c(Cl)c31)C(C#N)C1(CCOCC1)NC2=O (stereo not shown)	thermal stability	–	DSF	10 µM	ΔTm	0.4 °C
Nc1ncnc2occ(-c3ccc(NC(=O)Nc4cc(C(F)(F)F)ccc4F)cc3)c12	enzyme activity	inhibitor	–	20 µM	remaining activity	0.65%
COc1cc2c(N3CCN(C(=O)Nc4ccc(OC(C)C)cc4)CC3)ncnc2cc1OCCCN1CCCCC1	cell-free assay	–	–	0.5 µM	remaining signal	99.1%
COc1cc2ncnc(Nc3ccc(Oc4ccccc4)cc3C)c2cc1OC	enzyme activity	inhibitor	–	1 µM	inhibition	2%
CCCCN(CCCC)C(=O)CN1C[C@H](c2cc(OC)c3c(c2)OCO3)[C@@H](C(=O)O)[C@@H]1CC(C)(C)CCC	cell-free assay	–	competition with immobilised ligand	1 µM	remaining binding	100%
O=C(Nc1cnn(-c2csc(C(=O)NC3COC3)c2)c1)Nc1ccccc1Cl	enzyme activity	inhibitor	–	5 µM	remaining activity	89.6%
CS(=O)(=O)CCNCc1ccc(-c2ccc3ncnc(Nc4ccc(OCc5cccc(F)c5)c(Cl)c4)c3c2)o1	enzyme activity	–	–	0.5 µM	remaining activity	99.4%
CC(C)(O)c1cncc(-c2nc3ccc(F)cc3n2C2CC2)c1	cell-free assay	–	competition with immobilised ligand	1 µM	remaining binding	100%
O=C1NC(=O)c2cc(Nc3ccc(F)cc3)c(Nc3ccc(F)cc3)cc21	enzyme activity	inhibitor	–	0.5 µM	remaining activity	98%
Cc1sc(C(=O)NC2COC2)cc1-n1cc(NC(=O)Nc2c(F)cccc2Cl)cn1	enzyme activity	inhibitor	–	10 µM	remaining activity	97.9%
Cn1c2c(c3ccccc31)C(C#N)C(C)(C)NC2=O (stereo not shown)	thermal stability	–	DSF	10 µM	ΔTm	0.8 °C
O=C(Nc1cccnn1)N1CC(C/C=C/c2cncc(Oc3ccc(C(F)(F)F)cn3)n2)C1	cell-free assay	–	competition with immobilised ligand	1 µM	remaining binding	100%
Cc1ccc(NC(=O)c2ccc(CN3CCN(C)CC3)cc2)cc1Nc1nccc(-c2cccnc2)n1	enzyme activity	inhibitor	–	0.5 µM	activity vs control	92.4%
CN([C@@H]1CCc2c(CC(=O)O)c3ccccc3n2C1)S(=O)(=O)c1ccc(F)cc1	cell-free assay	–	competition with immobilised ligand	1 µM	remaining binding	90%
O=c1c2ccccc2[nH]c(=S)n1CCN1CCC(=C(c2ccc(F)cc2)c2ccc(F)cc2)CC1	enzyme activity	inhibitor	–	0.5 µM	remaining activity	100%
CC(C)(O)[C@H]1CC[C@H](Nc2ccc3ncc(-c4cccc(C(F)(F)F)c4)n3n2)CC1	enzyme activity	inhibitor	–	1 µM	remaining activity	78.5%
CC1=C(C#N)C(c2ccc3c(c2)c(NC(=O)c2ccccc2C)nn3C)C(C#N)=C(C)N1	cell-free assay	–	competition with immobilised ligand	1 µM	remaining binding	100%
